ChEMBL document CHEMBL1142544 (J Med Chem, 2008)
Active and inactive are the calls of the source. The calls are words filed in the database; no cut-off is given here.

How the values were obtained:
[1] = Stimulation of human Vgamma9Vdelta2 T lymphocytes assessed as gamma delta expansion factor after 7 days; type: functional
BT-549 [2] = assay: Antitumor activity against human BT-549 cells xenografted SCID mouse co-transfected with human gamma delta T lymphocytes assessed as survival time prolongation at 2 ug, ip coadministered with human recombinant IL2; type: functional, organism-based
How it was run: (§1)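 SCID mice were conditioned by irradiation and anti-asialo-GM1 monoclonal antibody. On day 0 they received a single ip injection of BT549 breast cancer cells (2 × 10⁶/mouse). Drug was given ip (2 µg or 5 µg) with the tumor cells, alone or with ip human rIL-2 (300 ng). Where indicated, purified human γδ T cells (2 × 10⁷/mouse) were added. Cells and drug were reinjected every 15 days, with IL-2 on the same day and days 3 and 6 after. Read-out was mean survival time in days.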

[3] = Induction of apoptosis in human CEM-VBL300 cells expressing p-glycoprotein at 100 uM by flow cytometry; type: functional
How it was run: (§2)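 Tumor cells were exposed to 100 µM compound. Cells (1 × 10⁶) were washed in PBS, pelleted at 200g for 5 min, and stained with FITC-annexin V plus propidium iodide for 15 min at 20 °C. The percentage of annexin-V-positive cells was measured by flow cytometry.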

K562 [4] = assay: Induction of apoptosis in human K-562 cells expressing Bcr-Abl at 100 uM by flow cytometry; type: functional; how it was run: as §2
BT-549 [5] = assay: Antitumor activity against human BT-549 cells xenografted SCID mouse co-transfected with human gamma delta T lymphocytes assessed as survival time prolongation at 5 ug, ip; type: functional, cell-based; how it was run: as §1
BT-549 [6] = assay: Antitumor activity against human BT-549 cells xenografted SCID mouse co-transfected with human gamma delta T lymphocytes assessed as survival time prolongation at 5 ug, ip coadministered with human recombinant IL2; type: functional, organism-based; how it was run: as §1
K562 [7] = assay: Induction of apoptosis in human K-562 cells expressing Bcr-Abl at <50 uM by flow cytometry; type: functional, cell-based
BT-549 [8] = assay: Antitumor activity against human BT-549 cells xenografted SCID mouse assessed as survival time prolongation at 2 ug, ip
BT-549 [9] = assay: Antitumor activity against human BT-549 cells xenografted SCID mouse assessed as survival time prolongation at 2 ug, ip; type: functional, cell-based; how it was run: as §1
[10] = Cytotoxicity against human CFU-GM cells at 100 uM after 7 days
HuT78 = assay: Induction of apoptosis in human HUT78 cells at 100 uM by flow cytometry; type: functional; how it was run: as §2
CCRF-CEM = assay: Induction of apoptosis in human CCRF-CEM cells at 100 uM by flow cytometry; type: functional; how it was run: as §2
[11] = molecular target: T1, Farnesyl pyrophosphate synthase (Homo sapiens, UniProt P14324); assay: Inhibition of human FPP synthase expressed in Escherichia coli BL21 (DE3)
T1 sequence (P14324 whole entry): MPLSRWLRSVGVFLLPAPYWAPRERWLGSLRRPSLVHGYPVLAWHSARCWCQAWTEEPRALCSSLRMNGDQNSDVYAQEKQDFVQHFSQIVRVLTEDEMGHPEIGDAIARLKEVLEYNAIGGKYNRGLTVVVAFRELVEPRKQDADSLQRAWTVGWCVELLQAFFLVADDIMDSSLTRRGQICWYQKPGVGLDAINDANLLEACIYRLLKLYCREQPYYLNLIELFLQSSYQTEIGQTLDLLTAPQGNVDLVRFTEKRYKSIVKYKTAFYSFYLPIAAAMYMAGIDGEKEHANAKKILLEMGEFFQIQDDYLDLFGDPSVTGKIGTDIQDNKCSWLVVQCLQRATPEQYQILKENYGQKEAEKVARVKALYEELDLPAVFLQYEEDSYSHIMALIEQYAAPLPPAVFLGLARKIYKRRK

BT-549 [12] = assay: Antitumor activity against human BT-549 cells xenografted SCID mouse co-transfected with human gamma delta T lymphocytes assessed as survival time prolongation at 2 ug, ip; type: functional, cell-based
How it was run: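 SCID mice conditioned by irradiation plus anti-asialo-GM1 antibody; day 0 single i.p. BT549 (2 × 10⁶/mouse) with concomitant i.p. drug (2 µg), ± rIL-2 (300 ng), plus highly purified human γδ T cells (2 × 10⁷/mouse). γδ T cells and drug re-injected every 15 days; rIL-2 the same day and 3 and 6 days after each. Read-out: mean survival time (days).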

O.O=P(O)(O)C(O)(Cn1ccnc1)P(=O)(O)O [ZOLEDRONIC ACID]
Activity [1]: 0.1 µM | Activity (BT-549 [2]): Active | Activity [3]: 22% | Activity (K562 [4]): 16% | Activity (BT-549 [5]): inactive | Activity (BT-549 [6]): Active | Activity (K562 [7]): inactive | Activity (BT-549 [8]): inactive | Activity (BT-549 [9]): inactive | Activity [10]: 18% | Activity (HuT78): 24% | Activity (CCRF-CEM): 20%

O=P(O)(O)C(Cn1cnc2c(Cl)ncnc21)P(=O)(O)O
Activity [1]: 0.1 µM | IC50 [11]: 883 nM

O=P(O)(O)C(CSc1ncc[nH]1)P(=O)(O)O
Activity [1]: >10 µM | IC50 [11]: 28.1 nM

O=P(O)(O)C(Cn1cccn1)P(=O)(O)O
Activity [1]: >10 µM | IC50 [11]: 3070 nM

O=P(O)(O)C(Cn1cnc2cncnc21)P(=O)(O)O
Activity [1]: 0.2 µM | IC50 [11]: 388 nM

O=P(O)(O)C(Cn1ccnc1)P(=O)(O)O
Activity [1]: 0.001 µM | Activity [3]: 37% | Activity (K562 [4]): 15% | Activity (BT-549 [12]): Active | Activity (K562 [7]): inactive | Activity (BT-549 [8]): inactive | Activity (BT-549 [9]): inactive | Activity [10]: 15% | Activity (HuT78): 40% | Activity (CCRF-CEM): 22%

O=P(O)(O)C(Cn1cnc2ccccc21)P(=O)(O)O
Activity [1]: 1 µM | IC50 [11]: 16.1 nM
